Compound activity: PubChem BioAssay, several laboratories
STEP inh = inhibitors of human striatal-enriched phosphatase STEP; P54829; recombinant STEP, OMFP fluorogenic substrate, fluorescence; inhibition, % at 20 µM; hit rate 0.25% among 360,000;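 active = inhibition at 20 µM, scaled per plate between control wells, above about 37%, limit read from the data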;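 also: 0% = DMSO with enzyme and substrate and 100% = substrate only without enzyme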
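System: STEP (striatal-enriched tyrosine phosphatase) enzyme, cell-free; medium: Bis-Tris pH 6.0 buffer with DTT, detergent; dosing: 20 µM, 1% DMSO; times: reaction 20 min, ambient temperature; detection: fluorescence, 480/540 nm; read-out basis: normalized % inhibition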
Scp1 inh = inhibitors of human Scp-1 phosphatase; hit rate 0.88% among 340,000; Recombinant Scp1, phosphopeptide, malachite green phosphate absorbance; inhibition, % at 20 µM; AID 493091; Q9GZU7;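 active = inhibition above about 50% at 20 µM, limit read from the data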;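 also: plate controls were DMSO wells with enzyme for no effect and wells lacking enzyme for full effect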
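Assay system: SCP-1 catalytic fragment, aa 76-261 | Buffer or medium: Tris acetate buffer pH 5.5 with MgCl2 and Tween-20 | Compound: One concentration, 20 µM, with 1.0% DMSO | Also added: Phospho 17-mer peptide substrate | Signal: Absorbance at 630 nm | Incubation: 45 min enzyme reaction at room temperature | Measure: % inhibition of SCP-1 phosphate liberation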
PP1 counter = blocks human PP1-alpha phosphatase, a PP5 counter-screen; purified PP1alpha, OMFP fluorescence; AID 2235; inhibition, % at 6.7 µM; P62136; hit rate 0.9% among 320,000;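 active = inhibition above the mean inhibition of all tested compounds plus 3 SD, computed separately for each screening campaign, cut at about 15% in these data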
Target sequence (P62136 whole entry, looked up): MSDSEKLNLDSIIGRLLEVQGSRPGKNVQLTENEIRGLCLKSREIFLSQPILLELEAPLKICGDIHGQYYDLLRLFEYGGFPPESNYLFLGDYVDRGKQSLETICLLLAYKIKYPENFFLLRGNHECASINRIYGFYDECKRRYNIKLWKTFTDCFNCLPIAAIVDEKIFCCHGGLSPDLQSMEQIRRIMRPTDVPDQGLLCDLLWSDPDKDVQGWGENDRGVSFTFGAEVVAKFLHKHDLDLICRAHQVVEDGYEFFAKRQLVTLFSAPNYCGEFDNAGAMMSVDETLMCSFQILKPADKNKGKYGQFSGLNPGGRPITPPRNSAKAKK
LMPTP inh = LMPTP (human) inhibition | P24666 | recombinant LMPTP-A, OMFP fluorogenic substrate, fluorescence intensity | inhibition, % at 20 µM | hit rate 0.22% among 360,000 | AID 651560;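 active = compounds that cut the enzyme signal by at least half of the control window in the single-dose screen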;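 also: plate controls were DMSO wells with enzyme plus substrate for no effect and substrate without enzyme for full effect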
Target sequence (P24666 whole entry, looked up): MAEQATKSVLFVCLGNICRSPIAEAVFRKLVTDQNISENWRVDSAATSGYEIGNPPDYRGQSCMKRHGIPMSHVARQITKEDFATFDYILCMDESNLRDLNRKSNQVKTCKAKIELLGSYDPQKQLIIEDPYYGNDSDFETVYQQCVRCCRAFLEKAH
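Assay system: LMPTP-A phosphatase enzyme | Input: 0.625 nM enzyme | Also added: Fluorogenic phosphatase substrate OMFP at 400 µM final | Compound dosing: One test concentration per compound, 20 µM, with 3% DMSO overall | Schedule: 50 min enzyme reaction at room temperature, protected from light | Signal: Fluorescence intensity | Benchmarks: no-enzyme and uninhibited controls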
PP5 inh = inhibitors of human protein phosphatase 5 (PP5); P53041; purified PP5c, OMFP substrate fluorescence; inhibition, % at 6.7 µM; hit rate 0.18% among 320,000; AID 1987;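 active = inhibition above the campaign's mean inhibition across all tested compounds plus 3 SD, cut at about 9.5% in these data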;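 also: 0% = DMSO only and 100% = 100 µM cantharidin control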
PP1 inh confirm = confirmation of human PP1 phosphatase inhibitors | purified PP1alpha, OMFP substrate fluorescence | hit rate 52% among 1,900 | shares compounds with PP1 counter | AID 2358 | inhibition, % at 6.7 µM;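 active = mean PP1 inhibition above a set limit taken from the earlier primary screen, cut at about 15% in these data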
PP5 inh counter = counter-screen for PP1 inhibitors: human PP5 phosphatase inhibition; hit rate 4% among 1,900; purified PP5c, OMFP fluorescence; shares compounds with PP1 counter; inhibition, % at 6.7 µM;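 active = mean PP5 inhibition over triplicate wells above about 9.5% taken from the earlier PP1 screen, limit read from the data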
* = called active by the depositor; . = no result shown. Rows were chosen to be rich in hits. Some 1.9% of all compounds tested hit in one or more screens of this group.

SMILES | STEP inh | Scp1 inh | PP1 counter | LMPTP inh | PP5 inh | PP1 inh confirm | PP5 inh counter
COc1ccccc1NC(=O)c1ccccc1NC(=O)c1ccccc1C(=O)O | 1 | -1 | 5 | 0 | 0 | . | .
CC(C)=C1C2CCC1C(C(=O)Nc1sc(C)c(-c3ccc(C(C)C)cc3)c1C(N)=O)C2C(=O)O (stereo not drawn) | 0 | 24 | 3 | 1 | 2 | . | .
c1ccc(Nc2nc(-c3ccccn3)cs2)cc1 | 1 | -2 | 50* | 2 | 6 | 46* | 3
CCCCC[C@H](O)/C=C/[C@@H]1[C@@H](C/C=C\CCCC(=O)OC)[C@@H](O)C[C@H]1O | -13 | -6 | 46* | 1 | 7 | 43* | -2
CC1CCc2c(sc(NC(=O)CSc3ncn[nH]3)c2C#N)C1 (stereo not drawn) | 2 | -7 | -4 | -7 | 1 | . | .
O=[N+]([O-])c1cc(Cl)ccc1N1CCCCC1 | 1 | 8 | -2 | 1 | 0 | . | .
Cc1noc(NS(=O)(=O)c2ccc(NC(=O)CCN3C(=O)c4ccccc4C3=O)cc2)c1C | 0 | -6 | -3 | -1 | -1 | . | .
O=C(CSc1nnc2c(n1)[nH]c1ccccc12)NCc1ccccc1F | 1 | -1 | 23* | -1 | 1 | -2 | -6
CCN1CCN(Cc2ccc(NC(=O)c3cc(NC(=O)c4cncc(-c5cccs5)c4)cc(OC)c3)cc2C(F)(F)F)CC1 | 2 | -2 | 19* | 1 | 4 | -23 | 0
Nc1cccc2nc3ccccc3cc12 | -1 | -6 | -1 | 13 | 4 | . | .
O=C(CCN1C(=O)/C(=C/c2ccc(F)cc2)SC1=S)NC1C=CS(=O)(=O)C1 (stereo not drawn) | -1 | -7 | 0 | 5 | -1 | . | .
O=C(COc1ccccc1)Nc1nnc(-c2ccc3c(c2)CCCC3)o1 | 8 | -15 | 26* | 2 | 3 | 27* | 2
O=C(Nc1nc2ccccc2s1)c1cc2c(s1)-c1ccccc1OC2 | 0 | -4 | -18 | 0 | 3 | . | .
O=C(O)c1ccc(N=Nc2c(O)ccc3ncccc23)cc1 | 16 | 73* | 21* | 15 | 4 | 14 | 0
COc1cc(C(c2c(C(=O)O)[nH]c3ccccc23)c2c(C(=O)O)[nH]c3ccccc23)ccc1OCc1ccccc1 | -6 | -8 | 19* | 3 | 5 | 15* | -2
CC(/C=C1\SC(=S)N(CCC(=O)Nc2cccc(C(=O)O)c2)C1=O)=C\c1ccccc1 | 3 | -9 | 23* | 12 | 0 | 16* | 3
O=C(CSc1nc(-c2ccccc2)cs1)NC(=O)NCc1ccco1 | 1 | -5 | 0 | 1 | 6 | . | .
Cc1ccc(N=Nc2ccc(O)c(P(=O)(c3ccccc3)c3ccccc3)c2)cc1 | 1 | -20 | 18* | 3 | 2 | 16* | -3
CCc1cc(=O)[nH]c(SCC(=O)NCc2ccc3c(c2)OCO3)n1 | 0 | -6 | -3 | 0 | 0 | . | .
COc1ccc(OC)c(-n2cnnn2)c1 | 0 | -7 | -1 | -3 | 2 | . | .
COc1ccc(C(=O)Nc2cccnc2Cl)cc1OC | 2 | -2 | 2 | 1 | 1 | . | .
